{"source": "paper PMC3787769", "about": "(The Journal of General Physiology, 2013)", "key": {"CaM": {"target": "CaM (Bos taurus, UniProt P62157)", "assay": "Badan fluorescence peptide-binding assay with CaM", "details": "3 µM peptide, 1.5 µM CaM, free Ca2+ 0.007 to 10 µM"}, "[1]": {"target": "Badan-labeled ANO 1 RCBM peptide, mutant m15,20 (rat)", "assay": "other fluorescence titration"}, "[2]": {"target": "Badan-labeled ANO 1 RCBM peptide, mutant m2,6 (rat)", "assay": "other fluorescence titration"}, "[3]": {"target": "Badan-labeled ANO 2 RCBM peptide, mutant m15,20 (rat)", "assay": "other fluorescence titration"}, "[4]": {"target": "Badan-labeled ANO 2 RCBM peptide, mutant m2,6 (rat)", "assay": "other fluorescence titration"}, "ANO 1": {"tested_on": "ANO 1", "format": "cell-based, rat", "details": "for Effect on ANO 1 current density (channel activation): bath application of 20 µM TFP or 50 µM J-8 for 10–70 min", "in_short": "(§1)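 HEK 293 cells transiently transfected with rat ANO with C-terminal YFP tag; cells of similar YFP intensity recorded whole-cell. Bath (mM): 150 CsCl, 10 HEPES, 10 EGTA, pH 7.4. Pipette: 150 mM Cl−, 10 mM HEDTA, 10 mM HEPES, pH 7.0, free Ca2+ 0.7–62 µM. Ramps −80 to +80 mV (1 s), every 15 s from 2 min after breakthrough; current density in pA/pF.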"}, "ANO 2": {"tested_on": "ANO 2", "format": "cell-based, rat", "details": "for Effect on ANO 2 current density (channel activation): bath application of 20 µM TFP or 50 µM J-8 for 10–70 min", "in_short": "as §1"}}}
{"compound": "RKLEYEEEASYGVFYKEQPIDEVRK [ANO ctrl]", "values": [{"measurement": "CaM binding of Badan-labeled peptide (Ca2+-dependent change of emission spectra)", "setting": "CaM", "result": "completely abolished CaM binding"}]}
{"compound": "wild-type calmodulin (wt CaM), purchased (from UniProt P0DP23 1-149) (natural protein)", "values": [{"measurement": "EC50 of free Ca^2+ for CaM binding", "setting": "[1]", "result": 15.2, "unit": "µM"}, {"measurement": "EC50 of free Ca^2+ for CaM binding", "setting": "[2]", "result": 12, "unit": "µM"}, {"measurement": "EC50 of free Ca^2+ for CaM binding", "setting": "[3]", "result": 0.6, "unit": "µM"}, {"measurement": "EC50 of free Ca^2+ for CaM binding", "setting": "[4]", "result": 6, "unit": "µM"}]}
{"compound": "CN1CCN(CCCN2c3ccccc3Sc3ccc(C(F)(F)F)cc32)CC1", "note": "[TFP, trifluoperazine]", "values": [{"measurement": "Effect on ANO 1 current density (channel activation)", "setting": "ANO 1", "result": "did not significantly reduce"}, {"measurement": "Effect on ANO 2 current density (channel activation)", "setting": "ANO 2", "result": "did not significantly reduce"}]}
{"compound": "NCCCCCCCCNS(=O)(=O)c1cccc2c(I)cccc12", "note": "[J-8]", "values": [{"measurement": "Effect on ANO 1 current density (channel activation)", "setting": "ANO 1", "result": "did not significantly reduce"}, {"measurement": "Effect on ANO 2 current density (channel activation)", "setting": "ANO 2", "result": "did not significantly reduce"}]}
{"compound": "CN[C@@H]1C[C@H]2O[C@@](C)([C@@H]1OC)n1c3ccccc3c3c4c(c5c6ccccc6n2c5c31)C(=O)NC4", "note": "[staurosporine]", "values": [{"measurement": "Effect on ANO 1 channel activation or inactivation", "setting": "ANO 1; 0.2–2 µM, 5–50 min, applied to the bath solution, 6 cells, unpublished data", "result": "did not detect any effect"}, {"measurement": "Effect on ANO 2 channel activation or inactivation", "setting": "ANO 2; 0.2–2 µM, 5–50 min, applied to the bath solution, 18 cells, unpublished data", "result": "did not detect any effect"}]}
